According to PMC9290801 (Journal of Clinical Pharmacology, 2021):
Read-outs that look alike come from different tables or passages of the source.

What was measured:
[1] = Physicochemical parameters
[2] = Blood-to-plasma ratio and plasma protein binding; type: in vitro ADME
[3] = Madin-Darby Canine Kidney II permeability measurement; type: in vitro ADME; settings: dog, MDCK
[4] = PBPK model absorption/distribution input parameters; parameters: species or system human; settings: Estimated based on observed Cmax and PK profile (Study NCT02093728)
Summary of the method: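 Minimal 4-compartment PBPK model in Simcyp v17 with first-order absorption and a single adjusting compartment (intercompartmental clearance 8 L/h, from a population PK model). Compartment volume was fitted to observed Cmax and profile from a healthy-volunteer trial: 10 × 10 virtual subjects aged 18–44 years given a single oral 25 mg dose.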

CYP3A = CYP3A contribution to selumetinib clearance; parameters: species or system human
CYP2C19 = CYP2C19 contribution to selumetinib clearance; parameters: species or system human
P-glycoprotein (P-gp) = assay: P-gp transport kinetics; type: in vitro ADME; settings: not told
Summary of the method: (§1)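 Intestinal P-gp kinetics were estimated by the Troutman–Thakker approach, assuming one-site saturable Michaelis–Menten kinetics, with intrinsic clearance derived from Jmax and Km. The values were placed at the intestinal apical site (ADAM absorption, minimal PBPK) and at the hepatic canalicular site (full PBPK, tissue:plasma Kp 0.4).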

P‐glycoprotein (P‐gp) = assay: P-gp transport kinetics; type: in vitro ADME
Summary of the method: as §1

[5] = cited from earlier work
[6] = cited from earlier work; remark: listed apart in the source
[7] = cited from earlier work; remark: listed apart in the source
[8] = coadministration with rifampicin vs selumetinib alone; cited from earlier work
[9] = single oral dose, healthy adult subjects; cited from earlier work
[10] = adults with solid tumors; cited from earlier work

Compound: Cn1cnc2c(F)c(Nc3ccc(Br)cc3Cl)c(C(=O)NOCCO)cc21 [selumetinib]
- logP [1]: 3.88
- B:P (blood‐to‐plasma ratio) ([2]; Report KPJ003): 0.625
- fraction unbound ([2]; plasma): 0.016
- Papp [3]: 37.7 ×10⁻⁶ cm/s
- Vsac (volume of single adjusting compartment) [4]: 1 L/kg
- CYP3A CLint (CYP3A; Retrograde from CLpo 19.6 L/h, fm 25%): 0.568 µL/min/pmol
- fm (fraction metabolized) by CYP3A (CYP3A; assigned according to DDI study with itraconazole): 25%
- CYP2C19 CLint (CYP2C19; Retrograde from CLpo 19.6 L/h, fm 15%): 3.335 µL/min/pmol
- fm (fraction metabolized) by CYP2C19 (CYP2C19; assigned according to DDI study with fluconazole): 15%
- Km (P-glycoprotein (P-gp)): 15.8 µM
- maximal carrier‐mediated flux (Jmax) (P‐glycoprotein (P‐gp); estimated, one‐site Michaelis‐Menten saturable kinetics): 9.9 pmol/min
- P‐gp intrinsic clearance (P‐glycoprotein (P‐gp); from Jmax and Km): 0.62 µL/min
- observed exposure (AUC from time 0 to 12 hours) ([5]; SPRINT phase 2 cohort, 25 mg/m^2): 2009 ng·h/mL
- maximum tolerated dose ([5]; pediatric SPRINT phase 1, twice daily): 25 mg/m^2
- terminal elimination half‐life ([5]; pediatric patients, single oral dose): ≈ 6 hours
- fraction of absorption (Oral dose → First pass) ([6]; oral dose): > 71%
- dose eliminated as unchanged in urine ([6]; renal elimination): < 1 % of dose
- Observed geomean AUC (CV%) ([7]; 25 mg dose+fluconazole): 1770 ng·h/mL
- Observed geomean AUC (CV%) ([7]; 25 mg dose+itraconazole): 1760 ng·h/mL
- Observed geomean AUC (CV%) ([7]; 25 mg single oral dose alone, healthy volunteers): 1180 ng·h/mL
- decrease in AUC [8]: 51%
- reduction in Cmax [8]: 26%
- absolute (oral) bioavailability [9]: 62%
- maximum tolerated dose [10]: 75 mg
